AHR activator – human AHR activation; activation, % at 5 µM; actives 2.5% (n = 320,000); AHR-responsive luciferase reporter cells, luminescence; P35869; in the data active = activation above about 47%;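 also: 0% = vehicle wells and 100% = reference agonist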
Target sequence (P35869 whole entry, looked up): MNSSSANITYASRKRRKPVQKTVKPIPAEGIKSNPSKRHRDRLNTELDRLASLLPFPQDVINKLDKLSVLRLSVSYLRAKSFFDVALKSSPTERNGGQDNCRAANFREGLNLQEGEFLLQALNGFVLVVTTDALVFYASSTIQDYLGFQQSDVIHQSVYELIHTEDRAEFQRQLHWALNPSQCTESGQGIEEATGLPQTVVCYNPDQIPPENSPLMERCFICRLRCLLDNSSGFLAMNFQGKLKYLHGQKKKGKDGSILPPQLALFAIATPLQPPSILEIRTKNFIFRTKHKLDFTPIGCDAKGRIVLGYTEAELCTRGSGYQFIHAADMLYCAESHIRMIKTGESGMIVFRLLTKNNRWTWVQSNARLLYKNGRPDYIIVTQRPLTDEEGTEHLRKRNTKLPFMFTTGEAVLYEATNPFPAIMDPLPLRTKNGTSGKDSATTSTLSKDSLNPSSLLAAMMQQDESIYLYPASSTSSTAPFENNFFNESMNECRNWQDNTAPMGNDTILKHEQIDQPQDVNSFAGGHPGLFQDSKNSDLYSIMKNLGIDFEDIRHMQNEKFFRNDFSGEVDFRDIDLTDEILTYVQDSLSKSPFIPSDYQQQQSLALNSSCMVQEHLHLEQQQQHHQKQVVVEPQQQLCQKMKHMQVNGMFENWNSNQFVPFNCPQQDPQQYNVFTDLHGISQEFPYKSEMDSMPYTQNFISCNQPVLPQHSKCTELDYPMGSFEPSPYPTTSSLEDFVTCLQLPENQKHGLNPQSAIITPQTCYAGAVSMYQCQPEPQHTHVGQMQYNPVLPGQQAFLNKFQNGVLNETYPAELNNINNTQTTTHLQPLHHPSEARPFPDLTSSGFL
MsrA act – activates bovine MsrA enzyme; activation, % at 10.6 µM; actives 0.3% (n = 360,000); purified bovine MsrA, absorbance read-out; in the data active = activation above about 7.5%;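 also: 0% = vehicle and 100% = reference activator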
AI-2 QS mod – modulates the Vibrio harveyi AI-2 quorum sensing system; activity change, % at 7.5 µM; Vibrio harveyi JMH597 AI-2 luminescence/OD600 ratio, 9 h; active compounds read low; strain lacks LuxN and CqsS sensors; 0 = neutral-control median; actives 0.4% (n = 300,000); in the data active = activity change below about -75%, passing the limit was not always enough;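 also: luminescence divided by OD600 gain over 9 h not by final OD600 alone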
MsrA inh – bovine MsrA inhibition | inhibition, % at 15.5 µM | purified bovine MsrA, absorbance read-out | actives 0.75% (n = 360,000); in the data active = inhibition above about 4.5%;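 also: 0% = vehicle wells with enzyme and 100% = reference inhibitor wells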
HTR2A ag – mouse HTR2A agonism via beta-arrestin recruitment. CHO-K1 mHTR2A beta-arrestin complementation, luminescence; percent of 30 µM serotonin response. activation, % at 7.6 µM. actives 0.66% (n = 360,000). AID 624169;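 active = activation above a run cutoff, the mean activation of all tested compounds plus 3 SD, cut at about 14% in these data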;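 also: 0% = plate median of compound wells and 100% = 30 µM serotonin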
TbMetRS inhib – blocks T. brucei methionyl-tRNA synthetase activity | purified T. brucei MetRS, ATP depletion, Kinase-Glo luminescence | inhibition, % at 11.9 µM | actives 0.4% (n = 360,000) | AID 624268;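 active = inhibition above a per-plate cutoff of the control wells' mean inhibition plus 3 SD, cut at about 5.5% in these data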;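 also: 0% = DMSO wells median and 100% = median of wells with control inhibitor compound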
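Material: T. brucei methionyl-tRNA synthetase, purified; reagent: substrates ATP, L-methionine and bulk Escherichia coli tRNA; dosing: 11.9 µM single point; timing: 15 min plus 2 h at 25 °C; detection: luminescence of leftover ATP; evaluation: % inhibition; control set: DMSO-only wells as low control; replicates: singlicate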
MsrA act confirm – bovine methionine sulfoxide reductase A activation confirmed. shares compounds with MsrA act. purified bovine MsrA, absorbance read-out. activation, % at 10.6 µM. actives 12% (n = 1,000). AID 602270; in the data active = activation above about 4%;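 also: enzyme coupled to thioredoxin and thioredoxin reductase with NADPH; 0% = vehicle wells and 100% = reference activator wells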
An asterisk follows results filed as active; . = no result shown. A selection: hits, their analogues and other compounds. The true share with any hit is near 4.4%.

SMILES	AHR activator	MsrA act	AI-2 QS mod	MsrA inh	HTR2A ag	TbMetRS inhib	MsrA act confirm
COc1ccc2[nH]c3c(NCCN(C(C)C)C(C)C)ncnc3c2c1	6	0	.	0	2	0	.
NC(=O)c1ccc(=O)n(Cc2ccc(F)c(F)c2)c1	2	8.0*	0	0	-1	0	-1
COC(=O)c1ccc(N=NN2CCCCCC2)cc1	1	-12	14	4	5	-1	.
Cc1nnc(N/N=C\c2ccc(-c3ccccc3[N+](=O)[O-])o2)n1N	61*	17*	20	2	3	0	-6
Cc1cccc(N=C2NC(=O)c3cc([N+](=O)[O-])ccc32)c1	7	7.8*	13	-1	10	0	4
COc1ccc(C(C)(C)C)cc1NC(=O)CCCN1C(=O)NC(C)(C)C1=O	0	0	.	-1	-3	0	.
Cc1onc(-c2c(F)cccc2Cl)c1C(=O)Nc1cccc(S(=O)(=O)NC2=NCCC2)c1	1	-2	-5	0	-3	0	.
COc1ccccc1NC(=O)CSc1nnc(Cc2cccs2)n1C	2	-3	3	-1	6	0	.
COc1ccc(OC)c(NC(=O)CSc2nc3n[nH]c(C)c3c(=N)n2-c2cccc(Cl)c2C)c1	12	-4	53	-1	-4	1	.
O=C1CN(C(=O)NCC(=O)N[C@@H](Cc2ccccc2)C(=O)O)c2ccccc2N1	3	-8	10	0	4	-2	.
Nc1[nH]c(C(=O)c2ccc(Br)cc2)c(-c2c(F)cccc2F)c1C(=O)NCCc1c[nH]c2ccccc12	.	.	.	0	.	.	.
O=C(O)c1cccc2c1C(=O)c1ccc(-c3ccc(F)cc3F)cc1S2(=O)=O	1	-11	.	2	2	0	.
CC(C)COc1ccc(C/C(N)=N/n2cnnc2)cc1	-1	8.0*	23	-1	0	0	-2
C=C1CCC[C@]2(C)C[C@H]3OC(=O)C(CN(C)CC(OC)OC)[C@H]3CC12 (stereo partly drawn)	0	8.7*	36	0	0	0	-2
O=C(NC(=O)c1cccc(F)c1)OC[C@@H]1CCCN2CCCC[C@H]12	-2	8.8*	23	-1	1	0	-2
Cc1ccccc1OCCn1c(S(=O)(=O)O)nc2c(N)ncnc21	1	4	23	1	-3	-1	.
CSc1ccccc1OCc1cc(C(=O)N2CCCC(C)C2)no1 (stereo not drawn)	11	-4	41	0	4	0	.
COC(=O)C(C)Sc1ncnc2c1nnn2-c1ccc(F)cc1 (stereo not drawn)	3	3	14	0	-10	0	.
CCOc1ccc(N2CC(C(=O)NCCCN3CCOCC3)CC2=O)cc1 (stereo not drawn)	2	9.1*	-2	0	-2	0	-2
COc1ccccc1NC(=O)CCCCCN1C(=O)c2cccc([N+](=O)[O-])c2C1=O	15	-3	30	-1	6	-1	.
c1ccc(Sc2nc(N3CCCCC3)nc(N3CCCCC3)n2)nc1	6	9.3*	5	-1	3	-1	1
NS(=O)(=O)c1ccc(CCNS(=O)(=O)c2ccc(Cl)s2)cc1	0	-2	.	1	4	0	.
CS(=O)(=O)N(CC(=O)N1CCOCC1)c1cccc(F)c1	-1	9.2*	20	0	-1	-1	-1
Cc1ccc(C2NC(=O)c3n[nH]c(C(C)C)c32)cc1 (stereo not drawn)	.	.	.	0	.	.	.
O=C(COC(=O)c1ccc(Cl)c(S(=O)(=O)N2CCN(c3ccc(F)cc3)CC2)c1)Nc1cccc(Cl)c1	4	12*	12	-1	-3	0	1
SMILES	AHR activator	MsrA act	AI-2 QS mod	MsrA inh	HTR2A ag	TbMetRS inhib	MsrA act confirm
COC(=O)CN(c1nc(C)cc(OC)n1)S(=O)(=O)c1ccccc1	.	-7	10	-1	-4	-1	.
CCN(CC)c1ccc(S(=O)(=O)N2CCOCC2)cc1NC(=O)COC(=O)c1cccnc1SC	0	-3	4	1	-2	0	.
COc1cccc(NC(=O)CN(C)S(=O)(=O)/C=C/c2ccccc2)c1	0	2	.	0	-8	0	.
Cc1ccccc1C(=O)NCCCCc1ccccc1	-2	8.7*	-18	0	-4	0	2
Cc1cc(C)c2c(n1)nn1c(N3CCN(c4ccccc4C)CC3)cc(C)nc21	0	7.7*	.	1	-1	0	-1
CCc1ccc(OCC(O)CN2CCN(c3ccccn3)CC2)cc1 (stereo not drawn)	1	-4	32	-1	10	0	.
N=c1scc(-c2ccccc2)n1/N=C/c1ccco1	28	.	14	2	.	.	.
COc1cc2c(cc1OC)C(c1cc([N+](=O)[O-])ccc1O)NCC2 (stereo not drawn)	-1	9.0*	34	0	4	0	-7
CC[C@H](NC(=O)[C@H]1O[C@@H](n2cnc3c(=O)[nH]c(N)nc32)[C@H](O)[C@@H]1O)c1ccccc1	.	.	.	0	.	.	.
COc1ccccc1-c1sc2cc3c(cc2c1-c1ccc(O)cc1)OCO3	24	-4	.	0	-9	0	.
CCN1CCN(C(=O)c2ccc3c(=O)n(C4CCCC4)c(=S)[nH]c3c2)CC1	-1	8.8*	8	1	-3	0	0
CCc1nnc(N/N=C/c2ccc(-c3ccc([N+](=O)[O-])cc3)o2)n1N	24	8.4*	16	1	-6	2	0
Cc1cc(C)cc(N=Cc2ccc([N+](=O)[O-])s2)c1	3	5	27	3	2	-1	.
COc1ccc(NC(=O)c2ccc([N+](=O)[O-])cc2[N+](=O)[O-])c(OC)c1	31	11*	27	2	2	0	1
O=C(NCc1ccccc1)[C@@H]1CCCN1C(=O)[C@H]1CCCN1C(=O)c1ccc(OC(F)(F)F)cc1	.	.	.	0	.	.	.
O=C1N[C@@H](Cc2ccccc2)COC(=O)[C@H](Cc2ccc(F)cc2)C/C=C\C[C@H]1CC(=O)N(CCO)Cc1ccccc1	1	19*	.	-2	9	0	-1
CN(Cc1ccccc1)C(=O)c1csc([C@@H]2O[C@H](CO)[C@H](O)[C@H](O)[C@H]2O)n1	.	14*	.	0	1	0	-1
O=S1(=O)CC(N2CCN(Cc3ccccc3F)CC2)CN1Cc1cn(Cc2ccc(F)cc2)nn1 (stereo not drawn)	.	-13	.	1	10	-2	.
CC(C)OC(=O)c1sc2nc(-c3ccccc3)ccc2c1N	-9	8.8*	-7	1	-2	0	0
COC(=O)c1cc2c(c3c4cc(OC)ccc4n(S(=O)(=O)c4ccc(OC)cc4)c13)C(=O)N(Cc1ccc(C(F)(F)F)cc1)C2	.	.	.	0	.	.	.
CCCCCn1cnc2sc(CC)cc2c1=O	1	14*	27	-1	0	0	3

Screening data (PubChem)
